# Reference: ChEMBL document CHEMBL2311514, “Further exploration of M₁ allosteric agonists: subtle structural changes abolish M₁ allosteric agonism and result in pan-mAChR orthosteric antagonism” (Bioorg Med Chem Lett, 2013)
# Positions count from the first letter of the chain named. Calls of active or inactive are those of the source. The rule behind the calls is not given here.
# Legend:
# [1] = target: T1, Muscarinic acetylcholine receptor M1 (Rattus norvegicus) (UniProt P08482); assay: Partial agonist activity at rat muscarinic M1 receptor expressed in CHO cells calcium response relative to acetylcholine; type: functional, cell-based
# T1 sequence (whole entry): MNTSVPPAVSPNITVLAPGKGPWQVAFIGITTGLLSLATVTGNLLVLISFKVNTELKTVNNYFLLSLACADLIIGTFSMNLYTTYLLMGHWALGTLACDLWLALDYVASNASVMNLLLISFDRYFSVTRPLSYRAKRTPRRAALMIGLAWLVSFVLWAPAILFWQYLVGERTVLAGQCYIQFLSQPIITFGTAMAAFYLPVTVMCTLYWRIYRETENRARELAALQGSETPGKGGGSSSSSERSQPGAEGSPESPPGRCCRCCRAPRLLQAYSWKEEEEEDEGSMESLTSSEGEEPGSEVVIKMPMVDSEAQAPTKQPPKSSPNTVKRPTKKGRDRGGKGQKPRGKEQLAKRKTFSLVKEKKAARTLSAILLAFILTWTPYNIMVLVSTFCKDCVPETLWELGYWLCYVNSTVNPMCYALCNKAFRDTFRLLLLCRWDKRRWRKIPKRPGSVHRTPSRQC
# Procedure, shortened: (§1)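 Run in agonist mode as concentration-response curves on rat M1–M5 receptors. EC50 and pEC50 were taken from the curves. Efficacy was expressed as a percentage of the maximal acetylcholine response.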
# [2] = target: T2, Muscarinic acetylcholine receptor M1 (Rattus norvegicus, UniProt P08482); assay: (§2) Partial agonist activity at rat muscarinic M1 receptor expressed in CHO cells calcium response; type: functional, cell-based; procedure, shortened: as §1
# T2 sequence (P08482 whole entry): T1 sequence (whole entry)
# [3] = target: T3, Muscarinic acetylcholine receptor M5 (Homo sapiens, UniProt P08912); assay: (§3) Antagonist activity at human muscarinic M5 receptor expressed in CHO cells assessed as inhibition of Ach-induced calcium response; type: functional, cell-based
# T3 sequence (P08912 whole entry): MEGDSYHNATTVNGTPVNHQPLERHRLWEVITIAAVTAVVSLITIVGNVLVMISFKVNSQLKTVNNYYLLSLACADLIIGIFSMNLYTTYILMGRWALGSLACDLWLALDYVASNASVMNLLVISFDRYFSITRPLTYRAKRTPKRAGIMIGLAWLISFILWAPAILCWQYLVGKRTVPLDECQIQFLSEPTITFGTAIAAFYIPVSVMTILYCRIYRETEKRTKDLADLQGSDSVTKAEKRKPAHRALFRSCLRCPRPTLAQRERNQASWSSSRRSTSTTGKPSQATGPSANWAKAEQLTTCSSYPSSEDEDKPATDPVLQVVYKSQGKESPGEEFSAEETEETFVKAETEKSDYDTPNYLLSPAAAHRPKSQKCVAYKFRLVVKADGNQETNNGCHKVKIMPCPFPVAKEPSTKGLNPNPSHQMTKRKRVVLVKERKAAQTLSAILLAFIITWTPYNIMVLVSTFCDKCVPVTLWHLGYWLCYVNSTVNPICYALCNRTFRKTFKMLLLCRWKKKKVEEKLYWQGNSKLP
# [4] = target: T4, Muscarinic acetylcholine receptor M2 (Homo sapiens, UniProt P08172); assay: (§4) Antagonist activity at human muscarinic M2 receptor expressed in CHO cells assessed as inhibition of Ach-induced calcium response; type: functional, cell-based
# T4 sequence (P08172 whole entry): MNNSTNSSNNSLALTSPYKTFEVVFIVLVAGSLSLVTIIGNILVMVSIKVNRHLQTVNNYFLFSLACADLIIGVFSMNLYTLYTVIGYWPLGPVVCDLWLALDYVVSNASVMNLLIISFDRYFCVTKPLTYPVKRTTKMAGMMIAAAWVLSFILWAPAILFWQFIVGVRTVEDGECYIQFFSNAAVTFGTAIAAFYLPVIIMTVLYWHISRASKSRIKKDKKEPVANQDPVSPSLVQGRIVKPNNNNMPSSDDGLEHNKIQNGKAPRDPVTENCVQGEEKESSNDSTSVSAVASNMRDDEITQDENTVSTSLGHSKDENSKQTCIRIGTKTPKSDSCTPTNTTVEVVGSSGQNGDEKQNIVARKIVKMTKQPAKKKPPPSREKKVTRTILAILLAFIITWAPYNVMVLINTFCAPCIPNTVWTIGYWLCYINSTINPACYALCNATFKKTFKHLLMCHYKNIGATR
# [5] = target: T3, Muscarinic acetylcholine receptor M5; assay: Partial agonist activity at human muscarinic M5 receptor expressed in CHO cells calcium response; type: functional, cell-based
# [6] = target: T4, Muscarinic acetylcholine receptor M2; assay: Partial agonist activity at human muscarinic M2 receptor expressed in CHO cells calcium response; type: functional, cell-based
# [7] = target: T5, Muscarinic acetylcholine receptor M5 (Rattus norvegicus, UniProt P08911); assay: (§5) Antagonist activity at rat muscarinic M5 receptor expressed in CHO cells assessed as inhibition of Ach-induced calcium response; type: functional, cell-based
# T5 sequence (P08911 whole entry): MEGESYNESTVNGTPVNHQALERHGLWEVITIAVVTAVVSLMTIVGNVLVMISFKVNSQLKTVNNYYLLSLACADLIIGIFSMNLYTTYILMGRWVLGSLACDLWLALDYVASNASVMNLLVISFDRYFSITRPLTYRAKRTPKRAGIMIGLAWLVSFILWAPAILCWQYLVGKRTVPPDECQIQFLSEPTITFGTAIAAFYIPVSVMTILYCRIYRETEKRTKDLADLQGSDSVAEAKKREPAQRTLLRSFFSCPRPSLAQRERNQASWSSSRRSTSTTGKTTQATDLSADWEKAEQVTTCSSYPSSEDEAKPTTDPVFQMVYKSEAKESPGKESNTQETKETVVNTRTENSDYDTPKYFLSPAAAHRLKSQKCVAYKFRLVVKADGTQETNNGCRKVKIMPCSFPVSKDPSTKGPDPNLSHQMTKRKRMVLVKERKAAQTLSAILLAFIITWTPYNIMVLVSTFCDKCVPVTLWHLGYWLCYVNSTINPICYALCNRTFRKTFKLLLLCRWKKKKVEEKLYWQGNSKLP
# [8] = target: T6, Muscarinic acetylcholine receptor M3 (Rattus norvegicus, UniProt P08483); assay: (§6) Antagonist activity at rat muscarinic M3 receptor expressed in CHO cells assessed as inhibition of Ach-induced calcium response; type: functional, cell-based
# [9] = target: T7, Muscarinic acetylcholine receptor M2 (Rattus norvegicus, UniProt P10980); assay: (§7) Antagonist activity at rat muscarinic M2 receptor expressed in CHO cells assessed as inhibition of Ach-induced calcium response; type: functional, cell-based
# T7 sequence (P10980 whole entry): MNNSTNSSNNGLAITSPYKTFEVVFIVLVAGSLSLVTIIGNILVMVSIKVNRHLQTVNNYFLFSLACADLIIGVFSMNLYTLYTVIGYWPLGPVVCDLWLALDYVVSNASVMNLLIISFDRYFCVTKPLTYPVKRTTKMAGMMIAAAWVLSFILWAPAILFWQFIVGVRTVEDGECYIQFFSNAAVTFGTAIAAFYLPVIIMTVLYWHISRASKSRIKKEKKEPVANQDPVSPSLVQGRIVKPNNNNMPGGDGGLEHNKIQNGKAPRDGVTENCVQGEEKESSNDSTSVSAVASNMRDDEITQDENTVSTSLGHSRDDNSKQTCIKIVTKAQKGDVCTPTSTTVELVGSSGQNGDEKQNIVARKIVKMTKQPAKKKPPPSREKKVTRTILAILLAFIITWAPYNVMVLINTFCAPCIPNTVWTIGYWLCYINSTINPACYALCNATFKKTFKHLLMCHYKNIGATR
# [10] = target: T6, Muscarinic acetylcholine receptor M3; assay: Partial agonist activity at rat muscarinic M3 receptor expressed in CHO cells calcium response; type: functional, cell-based; procedure, shortened: as §1
# [11] = target: T7, Muscarinic acetylcholine receptor M2; assay: Partial agonist activity at rat muscarinic M2 receptor expressed in CHO cells calcium response; type: functional, cell-based; procedure, shortened: as §1
# [12] = target: T1, Muscarinic acetylcholine receptor M1 (Rattus norvegicus); assay: (§8) Antagonist activity at rat muscarinic M1 receptor expressed in CHO cells assessed as inhibition of Ach-induced calcium response; type: functional, cell-based
# [13] = target: T2, Muscarinic acetylcholine receptor M1; assay: as §8; type: functional, cell-based
# [14] = target: T8, Muscarinic acetylcholine receptor M4 (Rattus norvegicus, UniProt P08485); assay: (§9) Antagonist activity at rat muscarinic M4 receptor expressed in CHO cells assessed as inhibition of Ach-induced calcium response; type: functional, cell-based
# T8 sequence (P08485 whole entry): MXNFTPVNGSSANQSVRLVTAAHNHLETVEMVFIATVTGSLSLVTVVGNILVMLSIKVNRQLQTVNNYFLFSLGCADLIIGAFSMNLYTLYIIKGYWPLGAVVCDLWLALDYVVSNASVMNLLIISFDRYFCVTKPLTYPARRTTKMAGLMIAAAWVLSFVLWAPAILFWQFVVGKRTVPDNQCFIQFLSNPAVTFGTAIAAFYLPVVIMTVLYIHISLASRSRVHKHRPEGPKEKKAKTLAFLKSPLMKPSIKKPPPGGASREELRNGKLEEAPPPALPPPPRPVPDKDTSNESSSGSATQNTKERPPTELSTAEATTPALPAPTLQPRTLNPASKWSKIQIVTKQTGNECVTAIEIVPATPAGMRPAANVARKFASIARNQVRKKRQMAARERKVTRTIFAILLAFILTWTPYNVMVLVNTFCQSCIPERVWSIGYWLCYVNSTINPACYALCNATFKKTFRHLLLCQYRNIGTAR
# [15] = target: T1, Muscarinic acetylcholine receptor M1 (Rattus norvegicus); assay: as §2; type: functional, cell-based; procedure, shortened: as §1
# [16] = target: T9, Muscarinic acetylcholine receptor M5 (Rattus norvegicus) (UniProt P08911); assay: as §5; type: functional, cell-based
# T9 sequence (whole entry): T5 sequence (P08911 whole entry)
# [17] = target: T10, Muscarinic acetylcholine receptor M4 (Rattus norvegicus) (UniProt P08485); assay: as §9; type: functional, cell-based
# T10 sequence (whole entry): T8 sequence (P08485 whole entry)
# [18] = target: Muscarinic acetylcholine receptor M3 (Rattus norvegicus) (UniProt P08483); assay: as §6; type: functional, cell-based
# [19] = target: T11, Muscarinic acetylcholine receptor M2 (Rattus norvegicus) (UniProt P10980); assay: as §7; type: functional, cell-based
# T11 sequence (whole entry): T7 sequence (P10980 whole entry)
# [20] = target: T1, Muscarinic acetylcholine receptor M1 (Rattus norvegicus); assay: Orthosteric antagonist activity at rat muscarinic M1 receptor expressed in CHO cells using [3HNMS] at 50 uM by dissociation kinetic studies; type: cell-based
# [21] = target: T2, Muscarinic acetylcholine receptor M1; assay: Displacement of [3H]NMS from rat muscarinic M1 receptor expressed in CHO cells after 3 hrs; type: cell-based
# [22] = target: T12, Muscarinic acetylcholine receptor M1 (Homo sapiens) (UniProt P11229); assay: Antagonist activity at human muscarinic M1 receptor expressed in CHO cells assessed as inhibition of acetylcholine-induced calcium response; type: functional, cell-based
# T12 sequence (whole entry): T1 sequence (whole entry) with V5A, S254T, S309P, K320R, G337A, V413I
# [23] = target: T13, Muscarinic acetylcholine receptor M5 (Homo sapiens) (UniProt P08912); assay: as §3; type: functional, cell-based
# T13 sequence (whole entry): T3 sequence (P08912 whole entry)
# [24] = target: T14, Muscarinic acetylcholine receptor M2 (Homo sapiens) (UniProt P08172); assay: as §4; type: functional, cell-based
# T14 sequence (whole entry): T4 sequence (P08172 whole entry)
# T6 sequence (P08483 whole entry): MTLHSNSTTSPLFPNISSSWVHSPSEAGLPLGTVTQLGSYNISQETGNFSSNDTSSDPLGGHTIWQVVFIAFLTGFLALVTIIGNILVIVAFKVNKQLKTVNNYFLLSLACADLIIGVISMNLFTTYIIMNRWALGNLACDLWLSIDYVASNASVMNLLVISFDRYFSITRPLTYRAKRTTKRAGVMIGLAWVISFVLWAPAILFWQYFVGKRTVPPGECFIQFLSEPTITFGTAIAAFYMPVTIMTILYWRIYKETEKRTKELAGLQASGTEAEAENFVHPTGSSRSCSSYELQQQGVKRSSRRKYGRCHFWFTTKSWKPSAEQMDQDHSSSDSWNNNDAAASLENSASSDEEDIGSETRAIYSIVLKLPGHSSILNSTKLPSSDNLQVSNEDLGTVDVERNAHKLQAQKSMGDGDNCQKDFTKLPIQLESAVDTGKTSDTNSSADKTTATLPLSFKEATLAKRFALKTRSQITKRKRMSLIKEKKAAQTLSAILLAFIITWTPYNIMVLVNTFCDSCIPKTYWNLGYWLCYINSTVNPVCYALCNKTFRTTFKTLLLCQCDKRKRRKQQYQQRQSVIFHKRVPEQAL
# Sequence of Muscarinic acetylcholine receptor M3 (Rattus norvegicus) (P08483 whole entry, looked up): as the sequence (P08483 whole entry) above
compound,measurement,setting,value
CCOC(=O)N1CCC(N2CCC[C@@H](NC(=O)c3cccc(Br)c3)C2)CC1,Imax,[1],37.4%
same,EC50,[2],2 µM
Cc1ccccc1CN1CCC(N2CCC(n3c(=O)[nH]c4ccccc43)CC2)CC1,IC50,[3],4.9 µM
same,IC50,[4],3.5 µM
same,EC50,[5],> 30 µM
same,EC50,[6],> 30 µM
same,IC50,[7]; read-out: IC50,3.97 µM
same,IC50,[8]; read-out: IC50,5.48 µM
same,IC50,[9]; read-out: IC50,1.29 µM
same,EC50,[10],> 30 µM
same,EC50,[11],> 30 µM
same,Imax,[1],69.3%
Cc1ccccc1CN1CCC(N2CC3CC(n4c(=O)[nH]c5ccccc54)CC3C2)CC1 (centres undefined),Imax,[12],-1.07%
same,IC50,[13]; read-out: IC50,6.4 µM
same,IC50,[7]; read-out: IC50,> 10 µM
same,IC50,[14],> 10 µM
same,IC50,[8]; read-out: IC50,> 10 µM
same,IC50,[9]; read-out: IC50,> 10 µM
same,Activity,[15],inactive
CCOC(=O)N1CCC(N[C@H]2CCCN(C(=O)c3ccccc3)C2)CC1,Imax,[12],3%
same,IC50,[13]; read-out: IC50,0.273 µM
same,IC50,[13]; read-out: pIC50 (converted),0.479 µM
same,inhibition,[16],Active
same,inhibition,[17],Active
same,inhibition,[18],Active
same,inhibition,[19],Active
Cc1ccccc1CN1CCC(N2CCC(n3c(=O)[nH]c4ccccc43)C(F)C2)CC1 (centres undefined),Activity,[20],Active
same,Ki,[21],1.35 µM
same,inhibition,[22],Active
same,Imax,[12],13.6%
same,IC50,[13]; read-out: IC50,4.9 µM
same,inhibition,[23],Active
same,inhibition,[24],Active
same,IC50,"[7]; cho, read-out: IC50",> 10 µM
same,IC50,[7]; read-out: pIC50 (converted),> 10 µM
same,IC50,[14],5.2 µM
same,IC50,"[8]; cho, read-out: IC50",> 10 µM
same,IC50,[8]; read-out: pIC50 (converted),> 10 µM
same,IC50,"[9]; cho, read-out: IC50",> 10 µM
same,IC50,[9]; read-out: pIC50 (converted),> 10 µM
same,Activity,[15],inactive
CCOC(=O)N1CCC(N2CCC[C@@H](NC(=O)c3cc(Br)cc(Br)c3)C2)CC1,Imax,[12],0.4%
same,IC50,[13]; read-out: pIC50 (converted),3.39 µM
CCOC(=O)N1CCC(N2CCC[C@@H](NC(=O)c3ccc(C(F)(F)F)nc3)C2)CC1,Imax,[12],2.7%
same,IC50,[13]; read-out: pIC50 (converted),3.16 µM
same,IC50,[7]; read-out: IC50,> 10 µM
same,IC50,[14],> 10 µM
same,IC50,[8]; read-out: IC50,> 10 µM
same,IC50,[9]; read-out: pIC50 (converted),1.07 µM
